Results from different studies.
Each line is one published result; the experiments were not run side by side.
Target: Inhibitor of nuclear factor kappa-B kinase subunit epsilon (IKBKE, Homo sapiens, UniProt Q14164)
Residues used in one study (Q14164 1-716): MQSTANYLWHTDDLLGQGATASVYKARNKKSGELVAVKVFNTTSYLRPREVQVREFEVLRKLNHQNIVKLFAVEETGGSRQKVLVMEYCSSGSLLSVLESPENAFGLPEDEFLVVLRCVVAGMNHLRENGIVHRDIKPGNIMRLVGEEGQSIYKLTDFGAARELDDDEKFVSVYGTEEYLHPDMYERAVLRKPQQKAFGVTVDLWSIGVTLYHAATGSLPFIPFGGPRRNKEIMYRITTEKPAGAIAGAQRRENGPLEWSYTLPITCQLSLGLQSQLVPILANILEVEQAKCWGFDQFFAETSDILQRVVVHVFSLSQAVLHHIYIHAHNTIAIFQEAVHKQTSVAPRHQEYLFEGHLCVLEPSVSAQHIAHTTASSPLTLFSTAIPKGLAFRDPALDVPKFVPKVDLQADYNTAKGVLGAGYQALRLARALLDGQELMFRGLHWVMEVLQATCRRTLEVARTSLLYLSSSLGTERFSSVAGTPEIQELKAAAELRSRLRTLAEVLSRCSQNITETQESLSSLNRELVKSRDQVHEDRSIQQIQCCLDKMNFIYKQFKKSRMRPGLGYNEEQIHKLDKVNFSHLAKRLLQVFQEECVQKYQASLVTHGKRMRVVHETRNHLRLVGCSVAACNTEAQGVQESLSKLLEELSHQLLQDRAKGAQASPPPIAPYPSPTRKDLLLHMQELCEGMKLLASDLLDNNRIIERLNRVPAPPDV

SMILES	assay	setting	endpoint	value
O=C(NCCCNc1ccnc(Nc2cccc(NC(=O)N3CCCC3)c2)n1)C1CCC1	enzyme activity, inhibitor, radiometric	1 µM	remaining activity	33%
Nc1c(C(=O)NCc2ccc(C(=O)NCCCC3CCCCC3)cc2)cnn1-c1ccccc1	cell-free assay, competition with immobilised ligand	0.1 µM	remaining binding	100%
CN1CCN(c2ccc3nc(-c4c(N)c5c(F)cccc5[nH]c4=O)[nH]c3c2)CC1	enzyme activity, inhibitor	0.5 µM	activity vs control	42.9%
Cc1nn(CC(F)(F)F)cc1Nc1ncc(Br)c(NCCCNC(=O)C2CCC2)n1	enzyme activity, inhibitor, radiometric	1 µM	remaining activity	1%
CCCS(=O)(=O)Nc1ccc(F)c(C(=O)c2c[nH]c3ncc(-c4ccc(Cl)cc4)cc23)c1F	enzyme activity, inhibitor	1 µM	inhibition	< 10%
C[C@H](NC(=O)c1cnc2n1[C@](C)(Cc1ccc(C#N)cc1)C(=O)N2c1cc(Cl)c(F)c(Cl)c1)C(=O)NC1(c2ccccn2)CC1	cell-free assay, competition with immobilised ligand	1 µM	remaining binding	89%
Cc1nn(CC(F)(F)F)cc1Nc1nccc(NCCCNC(=O)C2CCC2)n1	enzyme activity, inhibitor, radiometric	1 µM	remaining activity	63%
COc1cc2ncnc(Nc3ccc(Oc4ccccc4)cc3C)c2cc1OC	enzyme activity, inhibitor	1 µM	inhibition	5%
Cc1ccc(C(=O)NCc2ccsc2)cc1C#Cc1cn(C(C)C)c2ncnc(N)c12	enzyme activity, inhibitor	1 µM	activity vs control	104%
Cc1nn(CC(F)(F)F)cc1Nc1ncc(Br)c(NCc2ccc(S(N)(=O)=O)cc2)n1	enzyme activity, inhibitor, radiometric	1 µM	remaining activity	23%
CCN(CC)CCNC(=O)c1c(C)[nH]c(/C=C2\C(=O)Nc3ccc(F)cc32)c1C	cell-free assay	0.5 µM	remaining signal	45.6%
CCC(=O)N[C@H]1CC[C@@H](C(=O)N(C)c2ccc(-c3nc4ccccc4o3)cc2)C1	cell-free assay, competition with immobilised ligand	1 µM	remaining binding	52%
O=C1c2ccccc2-c2n[nH]c3cccc1c23	enzyme activity, inhibitor	0.5 µM	activity vs control	88.9%
Cc1c[nH]c2nccc(Oc3c(F)cc(Nc4cc(Cl)nc(N)n4)cc3F)c12	cell-free assay, competition with immobilised ligand	0.1 µM	remaining binding	93%
COc1cc(Nc2c(C#N)cnc3cc(OCCCN4CCN(C)CC4)c(OC)cc23)c(Cl)cc1Cl	cell-free assay	0.5 µM	remaining signal	75.4%
Cc1ccc(NC(=O)c2ccc(C)c(C(F)(F)F)c2)cc1C#Cc1nn(C2CCC(O)CC2)c2ncnc(N)c12 (stereo not shown)	cell-free assay	10 µM	remaining signal	94%
O=C(Nc1cccc(Nc2ncc(Br)c(NCCc3cnc[nH]3)n2)c1)N1CCCC1	enzyme activity, inhibitor, radiometric	1 µM	remaining activity	44%
COc1ccnn2ncc(-c3ccnc(N(C)C)n3)c12	binding	1 µM	remaining binding	94%
O=c1nc(-c2ccccn2)sc2ccccc12	binding, competition with immobilised ligand	1 µM	remaining binding	100%
NS(=O)(=O)c1ccc(CNc2nc(Nc3cccc(NC(=O)N4CCCC4)c3)ncc2C2CC2)cc1	enzyme activity, inhibitor, radiometric	1 µM	remaining activity	52%
Cc1noc([C@H]2C[C@@H](c3ccc(C(F)(F)F)cc3)CN(C(=O)N3CCS(=O)(=O)C3)C2)n1	cell-free assay, competition with immobilised ligand	1 µM	remaining binding	100%
Cc1nn(CC(F)(F)F)cc1Nc1ncc(C2CC2)c(NCc2ccc(S(N)(=O)=O)cc2)n1	enzyme activity, inhibitor, radiometric	1 µM	remaining activity	43%
